Assay results: PubChem BioAssay
Inconclusive results are not listed.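 How the source made its calls, unless noted: active means viability at or below 27.92% in each of two runs, the all-compound median minus 4 SD; inconclusive means no clear call, values can overlap the other calls; inactive means the rest.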

Legend:
[1] = OD615 S. cerevisiae growth inhibition, permissive medium, pilot counter-assay, permissive growth control for S. cerevisiae lifespan shortening project (AID 705;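 active means growth inhibition above 25% in both replicates, a cutoff set 3 SD above the mean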); conditions: OD615, 24 h, at 10 µM, active compounds read high
Outline: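 System: engineered DeaD yeast; Medium: permissive raffinose/galactose medium; Compound dosing: 10 µM single dose, 0.25% DMSO; Incubation: 4 h cell pre-growth, 24 h exposure at 30 °C; Technique: OD at 615 nm; Evaluation: growth inhibition from lowered OD615 after 24 h.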

[2] = Restrictive medium S. cerevisiae growth inhibition, OD615, pilot screen of yeast lifespan reduction project, restrictive growth control (AID 706;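 active means growth inhibition above a set limit, 3 SD over mean compound inhibition, in both replicates, cut at about 43% in these data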;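 further: modified DeaD lifespan yeast strain shifted to restrictive glucose medium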); conditions: OD615, 48 h, at 10 µM, active compounds read high
Outline: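 Material: modified S. cerevisiae; buffer or medium: CSMM-D glucose medium; doses: one concentration, 10 µM final, 0.25% DMSO; incubation: 48 h compound exposure at 30 °C; detection: optical density at 615 nm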

[3] = viability gain of MRP-1-high H69AR cells under doxorubicin, pilot screen, MRP-1 activator project, CellTiter-Glo, duplicate (AID 807;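 active means viability increase at or above a cutoff of the median across tested compounds plus 3 SD, cut at about 8.5% in these data, passing the limit was not always enough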;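 further: compound pretreatment 18-22 h then 72 h combined with doxorubicin; 0% = doxorubicin alone and 100% = vehicle without doxorubicin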); conditions: H69AR viability with doxorubicin, CellTiter-Glo luminescence; at 10 µM; active compounds read high
[4] = growth suppression of beta-catenin knockout HCT116, pilot screen, human colon tumor cells (AID 823;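 active means cell viability at or below a set limit in both duplicate runs, the limit being the all-compound median minus 4 SD, cut at about 23% in these data, passing the limit was not always enough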;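 further: 0% = wells killed by 20 µM Hyamine and 100% = untreated DMSO cell wells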); conditions: CellTiter-Glo, 60 h, at 10 µM, active compounds read low
[5] = growth suppression of PTEN-deleted HCT116, pilot screen, cell-based, HCT116 clonal line, CellTiter-Glo (AID 824); conditions: 60 h, at 10 µM, active compounds read low;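 further: 0% = 20 µM Hyamine control and 100% = vehicle cell control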
[6] = inhibitors of the yeast RAM network, pilot screen, dse1pr::URA3 reporter, 5-FOA selection (AID 869;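 active means inhibition over a set limit, the all-compound mean plus 3 SD, in both replicate runs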;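 further: 0% = DMSO wells with no growth and 100% = 10 µM 1-NA-PP1 with full growth; RAM network block rescues cells from 5-FOA so hits raise OD615 growth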); conditions: S. cerevisiae dse1pr::URA3 5-FOA growth, OD615, 2 d; at 10 µM; active compounds read high; strain carries analog-sensitive mutant Cbk1 kinase
[7] = RAM signaling pathway blockade in yeast – S. cerevisiae, Pdr1DBD-CYC8 efflux-inhibited sensitized strain, primary screen (AID 1298;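 active means RAM network inhibition above 8.4% in each of two replicates, 3 SD over the compound average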;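 further: 0% = DMSO untreated cells without growth and 100% = 10 µM 1-NA-PP1 full growth; higher means more yeast growth rescued from 5-FOA killing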); conditions: S. cerevisiae cbk1-as DSE1-URA3 strain, 5-FOA growth OD615, 2 d; at 50 µM; active compounds read high

O=C(NCc1ccco1)c1ccc(Br)c(S(=O)(=O)N2CCCCC2)c1
inactive: growth inhibition [1] 2.44% | growth inhibition [2] -6.06% | viability increase [3] -2.69% | viability [4] 88.8% | viability [5] 88.1% | inhibition [6] 2.61% | RAM network inhibition [7] 4.59%

O=C1Nc2ccccc2C(O)(C(=O)N2CCCCC2)N1c1ccccc1 (stereo not drawn)
inactive: growth inhibition [1] -10.5% | growth inhibition [2] -20.2% | viability increase [3] -1.87% | viability [4] 98.9% | viability [5] 92.2% | inhibition [6] 2.2% | RAM network inhibition [7] 7.2%

CCCCCC(C)n1[nH]c(=O)c2c(C)cc(C)nc21 (stereo not drawn)
inactive: growth inhibition [1] -6.7% | growth inhibition [2] 17.6% | viability increase [3] -3.27% | viability [4] 97.6% | viability [5] 96.2% | inhibition [6] 0.47% | RAM network inhibition [7] 0.57%

O=C1c2cccc3cccc(c23)C(=O)N1c1nccs1
inactive: growth inhibition [1] -1.67% | growth inhibition [2] 0% | viability increase [3] 0.23% | viability [4] 104% | viability [5] 106% | inhibition [6] 1.98% | RAM network inhibition [7] 6.64%

COc1ccc(CNc2oc(C)nc2C#N)cc1
inactive: growth inhibition [1] -0.095% | growth inhibition [2] 5.62% | viability increase [3] -1.84% | viability [4] 98.6% | viability [5] 93.1% | inhibition [6] 0.24% | RAM network inhibition [7] 6.09%

O=C(c1cc(-c2cccc(O)c2)on1)N1CCc2ccccc2C1
inactive: growth inhibition [1] -7.54% | growth inhibition [2] -17.6% | viability increase [3] 1.48% | viability [4] 114% | viability [5] 99.2% | inhibition [6] 0.005% | RAM network inhibition [7] -2.99%

CS(=O)(=O)N1Cc2ccccc2CC1C(=O)Nc1ccccc1C(N)=O (stereo not drawn)
inactive: growth inhibition [1] -2.29% | growth inhibition [2] -1.52% | viability increase [3] -1.04% | viability [4] 108% | viability [5] 97% | inhibition [6] 3.26% | RAM network inhibition [7] 7.36%

COc1ccc(-n2nnc3c(=O)n(CC(=O)N4CCCc5ccccc54)cnc32)cc1
inactive: growth inhibition [1] -1.22% | growth inhibition [2] -1.47% | viability increase [3] -0.27% | viability [4] 95.2% | viability [5] 91.2% | inhibition [6] 2.3% | RAM network inhibition [7] 1.61%

Cc1cc(NCc2ccc3c(c2)OCO3)n2nc(C)nc2n1
inactive: growth inhibition [1] -16.8% | growth inhibition [2] -2% | viability increase [3] -0.9% | viability [4] 94.4% | viability [5] 87.5% | inhibition [6] 0.44% | RAM network inhibition [7] -0.15%

Cc1cccc(OCCCC(=O)Nc2ccc(N3CCOCC3)cc2)c1
inactive: growth inhibition [1] -17% | growth inhibition [2] -11.5% | viability increase [3] -0.5% | viability [4] 90.7% | viability [5] 96.8% | inhibition [6] 2.59% | RAM network inhibition [7] 3.73%

Cn1c(SCC(=O)Nc2ccc(F)cc2F)nnc1-c1cccnc1
inactive: growth inhibition [1] -13.9% | growth inhibition [2] -8.12% | viability increase [3] -0.94% | viability [4] 104% | viability [5] 95% | inhibition [6] 3.28% | RAM network inhibition [7] -0.27%

COc1ccc(CNC(=O)c2cc3c(C)nc4ccccc4c3o2)c(OC)c1
inactive: growth inhibition [1] -10.6% | growth inhibition [2] -12.2% | viability increase [3] -0.17% | viability [4] 74% | viability [5] 75.2% | inhibition [6] 1.66% | RAM network inhibition [7] 6.46%

COc1ccc(N(CC(=O)NC2CCCCC2)S(=O)(=O)c2cccnc2)cc1
inactive: growth inhibition [1] -2.11% | growth inhibition [2] 3.61% | viability increase [3] -1.68% | viability [4] 99.6% | viability [5] 105% | inhibition [6] 1.57% | RAM network inhibition [7] 2.86%

CCC(=O)NCCn1c(C)cc2ccccc21
inactive: growth inhibition [1] 8.84% | growth inhibition [2] 11.4% | viability increase [3] -0.96% | viability [4] 104% | viability [5] 92% | inhibition [6] 1.91% | RAM network inhibition [7] -0.46%

CC1(C)CC(NC(=O)C23CCC(C)(C(=O)C2)C3(C)C)CC(C)(C)N1 (stereo not drawn)
inactive: growth inhibition [1] -4.15% | growth inhibition [2] -6.33% | viability increase [3] -0.11% | viability [4] 96.2% | viability [5] 95.1% | inhibition [6] 2.67% | RAM network inhibition [7] 3.01%

Cc1cc(NC(=O)CSc2nnc(C)c(=O)[nH]2)no1
inactive: growth inhibition [1] -0.975% | growth inhibition [2] 1.15% | viability increase [3] 0.9% | viability [4] 112% | viability [5] 101% | inhibition [6] 2.48% | RAM network inhibition [7] 1.75%

Cc1ccc(-c2nc(CS(=O)CC(=O)N3CCN(c4ncccn4)CC3)c(C)o2)cc1 (stereo not drawn)
inactive: growth inhibition [1] -0.52% | growth inhibition [2] 10.7% | viability increase [3] -2.28% | viability [4] 76.8% | viability [5] 90.2% | inhibition [6] 2.31% | RAM network inhibition [7] 4.78%

CCSc1nc2ccccc2n1S(=O)(=O)c1ccccc1
inactive: growth inhibition [1] -13.9% | growth inhibition [2] -20.8% | viability increase [3] -0.8% | viability [4] 101% | viability [5] 100% | inhibition [6] 0.395% | RAM network inhibition [7] 1.37%

CCOC(=O)c1c(C)n(C)c2ccc(OCC(O)CN3CCCCCC3)cc12 (stereo not drawn)
inactive: growth inhibition [1] -0.855% | growth inhibition [2] -3.17% | viability increase [3] -5.4% | viability [4] 61.5% | viability [5] 62.5% | inhibition [6] 0.77% | RAM network inhibition [7] 2.14%

CCOc1ccc2nc(NC(=O)Nc3cccs3)sc2c1
inactive: growth inhibition [1] -10.4% | growth inhibition [2] -19.9% | viability increase [3] -3.88% | viability [4] 40.1% | viability [5] 31.6% | inhibition [6] 1.08% | RAM network inhibition [7] 0.79%

COc1ccccc1NC(=O)C1=C(C)NC(=O)NC1c1cccc(OC)c1OC (stereo not drawn)
inactive: growth inhibition [1] -3.89% | growth inhibition [2] 2.57% | viability increase [3] -2.1% | viability [4] 104% | viability [5] 94.8% | inhibition [6] 0.545% | RAM network inhibition [7] 3.58%

O=C1CCCc2sc3c(c2N1)CCCCC3
inactive: growth inhibition [1] -3.24% | growth inhibition [2] 2.17% | viability increase [3] -0.35% | viability [4] 98.3% | viability [5] 91.6% | inhibition [6] 1.12% | RAM network inhibition [7] 3.61%

O=C(CSc1nc(-c2ccccc2)c(-c2ccccc2)o1)N1CCOCC1
inactive: growth inhibition [1] -8.68% | growth inhibition [2] -15.5% | viability increase [3] -3.26% | viability [4] 90.2% | viability [5] 89.6% | inhibition [6] 2.38% | RAM network inhibition [7] 4.54%

COc1ccc(OC)c(CN2CCN(c3ccccc3OC)CC2)c1
inactive: growth inhibition [1] -7.27% | growth inhibition [2] -8.51% | viability increase [3] -0.4% | viability [4] 61.2% | viability [5] 71.6% | inhibition [6] 1.86% | RAM network inhibition [7] 5.18%
